High-throughput results as filed in PubChem.
Hits are enriched below; roughly 2.3% of the tested compounds scored in any of these assays.
TRPC4 potent = allosteric potentiators of mouse TRPC4 channel; HEK293 TRPC4beta/mu-opioid, DAMGO EC20, Fluo-4 Ca2+ flux; active compounds read high; Q9QUQ5; actives 0.42% (n = 310,000); B-score at 10 µM;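 active means B-score of calcium response area above 5 SD of library B-scores, with initial fluorescence ratio within 5 SD of library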
Target sequence (Q9QUQ5 whole entry, looked up): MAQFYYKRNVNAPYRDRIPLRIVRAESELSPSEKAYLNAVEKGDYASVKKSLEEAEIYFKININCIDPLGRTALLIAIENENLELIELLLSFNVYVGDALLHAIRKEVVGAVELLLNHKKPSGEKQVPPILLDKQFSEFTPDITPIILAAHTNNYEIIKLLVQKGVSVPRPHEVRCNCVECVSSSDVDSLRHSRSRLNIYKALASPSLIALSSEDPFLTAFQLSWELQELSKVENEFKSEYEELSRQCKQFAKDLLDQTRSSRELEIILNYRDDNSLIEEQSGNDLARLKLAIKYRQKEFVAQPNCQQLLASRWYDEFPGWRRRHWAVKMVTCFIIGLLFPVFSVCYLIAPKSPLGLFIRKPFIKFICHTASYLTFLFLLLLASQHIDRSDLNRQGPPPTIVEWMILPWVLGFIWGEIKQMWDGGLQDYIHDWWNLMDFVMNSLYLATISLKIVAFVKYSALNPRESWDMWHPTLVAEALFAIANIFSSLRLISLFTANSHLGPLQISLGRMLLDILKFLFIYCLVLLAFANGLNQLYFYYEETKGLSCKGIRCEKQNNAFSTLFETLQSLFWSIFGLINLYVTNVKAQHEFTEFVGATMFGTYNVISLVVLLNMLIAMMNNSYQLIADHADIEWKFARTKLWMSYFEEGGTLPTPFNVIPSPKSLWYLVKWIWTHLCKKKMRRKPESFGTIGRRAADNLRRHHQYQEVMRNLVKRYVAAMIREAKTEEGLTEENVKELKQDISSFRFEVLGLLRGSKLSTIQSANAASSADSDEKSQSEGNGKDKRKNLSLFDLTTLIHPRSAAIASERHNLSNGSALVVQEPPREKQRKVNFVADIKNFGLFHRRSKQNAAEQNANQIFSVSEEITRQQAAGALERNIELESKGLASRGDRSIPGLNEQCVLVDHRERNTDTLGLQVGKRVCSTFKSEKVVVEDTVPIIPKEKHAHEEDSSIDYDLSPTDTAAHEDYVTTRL
TRPC4 block = inhibitors of mouse TRPC4 channel | Q9QUQ5 | HEK293 TRPC4beta/mu-opioid, DAMGO-evoked Fluo4 calcium flux; active compounds read low | B-score at 10 µM | actives 0.39% (n = 300,000) | AID 2247;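 active means B-score over 3 SD under the library average, no early fluorescence shift, positive overall ratio signal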
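Assay system: Stable TRPC4beta/mu-opioid receptor HEK293 cells | Reagent: DAMGO in two steps, submaximal then maximal | Compound dosing: Single concentration per test compound | Signal: Fluo4 Ca2+ flux fluorescence | Evaluation: Per-well B score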
TRPC4 agonist = TRPC4 (mouse) channel activation. Q9QUQ5. HEK293 TRPC4beta/mu-opioid, Fluo4 calcium fluorescence; active compounds read high. B-score at 10 µM. actives 0.49% (n = 310,000). AID 2237;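 active means B-score above 5 SD of library B-scores, and initial fluorescence ratio not above library mean plus 5 SD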;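 further: positive B-score marks a calcium rise read as TRPC4 activation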
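Assay system: HEK293 stable line with TRPC4beta plus mu-opioid receptor; schedule: 45 min room-temperature Fluo4 loading, 110 s read; technique: kinetic Fluo4 calcium fluorescence; evaluation: integrated baseline-normalised fluorescence ratio, converted to per-well B score; controls: buffer (low) and maximal DAMGO (high)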
TRPC6 inh = blocks the mouse TRPC6 cation channel; HEK293-TRPC6, membrane potential dye, ACh-evoked depolarization; active compounds read low; Q61143; actives 1.1% (n = 310,000); B-score at 10 µM; AID 2553;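 active means B-score under library mean minus 3 SD, initial fluorescence not abnormally high, positive integrated signal ratio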;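 further: B-score derived from integrated fluorescence ratio over the kinetic read; more negative B-score means stronger inhibition of depolarization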
TRPC6 act = mouse TRPC6 channel activation; Q61143; HEK293-TRPC6 membrane potential dye fluorescence; active compounds read high; B-score at 10 µM; actives 0.13% (n = 310,000); AID 2550;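 active means B-score of the integrated fluorescence ratio above library mean plus 3 SD, and starting fluorescence ratio within library mean plus 5 SD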;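 further: higher score means more depolarization so channel activation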
TRPC4 sel inh 2 = second selectivity test of TRPC6 inhibitors: effect on mouse TRPC4. shares compounds with TRPC6 inh. HEK293 TRPC4/MOR, membrane potential dye fluorescence; channel activated by saturating DAMGO dose. inhibition, % at 10 µM. actives 42% (n = 920). AID 2776;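 active means compounds whose fluorescence signal differed from control wells by over 3 SD, either direction, in both duplicate plates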
TRPC4 spec = mouse TRPC4 off-target activity of TRPC6 inhibitors; shares compounds with TRPC6 inh; HEK293 TRPC4/mu-opioid, membrane potential fluorescence; activity change, negative = inhibition, % at 10 µM; actives 61% (n = 920); AID 2777;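 active means rise or fall in signal beyond 3 SD of buffer-only wells in both replicate plates, either sign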;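 further: integrated kinetic ratio of fluorescence range over baseline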
HEK293 MPD ctr 2-1 = parental HEK293 nonspecific activity of TRPC6 inhibitors, second screen | shares compounds with TRPC6 inh | parental HEK293 membrane potential dye fluorescence; maximal acetylcholine challenge after compound addition | signal change vs control, % at 10 µM | actives 31% (n = 920);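 active means membrane potential signal moving either way by over 3 SD of the maximum-effect control, in both duplicate plates, meaning non-specific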
HEK293 MPD ctr-1 = checks TRPC6 inhibitor effects in parental HEK293 cells | shares compounds with TRPC6 inh | parental HEK293 membrane potential dye fluorescence | membrane potential signal change, % at 10 µM | actives 60% (n = 920);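 active means membrane potential signal shifting up or down by more than 3 SD of buffer-only wells, on both duplicate plates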
HEK293 MPD ctr-2 = checks TRPC6 modulator effects in parental HEK293 cells | shares compounds with TRPC6 inh | membrane potential dye fluorescence | membrane potential signal change, % at 10 µM | actives 51% (n = 2,400) | AID 488924;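 active means membrane potential signal moves up or down beyond 5 SD from buffer-only wells, on both duplicate plates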
HEK293 MPD ctr 2-2 = second counter-screen for TRPC6 modulators: effect in parental HEK293 cells | shares compounds with TRPC6 inh | membrane potential dye fluorescence; after compound, maximal acetylcholine stimulation | inhibition, % at 10 µM | actives 14% (n = 2,400);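 active means membrane potential signal drops by more than 5 SD from the mean control signal, in both duplicate plates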
TRPC4/MOR mod = mouse TRPC4 off-target activity of TRPC6 modulators; shares compounds with TRPC6 inh; HEK293 TRPC4/mu-opioid, membrane potential fluorescence; percent change from control (negative = decrease, positive = increase), % at 10 µM; actives 69% (n = 2,400); AID 488927;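 active means membrane potential signal moved up or down beyond 5 SD of buffer control wells, in both duplicate plates, actives on both sides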
TRPC4/MOR inh 2 = mouse TRPC4 off-target activity of TRPC6 modulators, second screen; HEK293 TRPC4/mu-opioid, membrane potential dye fluorescence; stimulated with maximal-effect DAMGO; shares compounds with TRPC6 inh; inhibition, % at 10 µM; AID 488928; actives 55% (n = 2,400);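 active means drop in membrane potential signal beyond 5 SD of the control wells in both duplicate plates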;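 further: TRPC4 counter screen for TRPC6 hits run under conditions tuned for TRPC6 not TRPC4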
TRPC6 block conf = confirmation of mouse TRPC6 inhibitors | shares compounds with TRPC6 inh | HEK293-TRPC6, membrane potential dye, ACh-evoked depolarization | inhibition, % at 10 µM | actives 43% (n = 3,300);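 active means fluorescence ratio falls more than 5 SD below the full-stimulation control mean, in both duplicate runs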;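 further: integrated fluorescence ratio of peak minus minimum over baseline after agonist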
TRPC6 act conf = confirmation of mouse TRPC6 activators; shares compounds with TRPC6 inh; HEK293-TRPC6 membrane potential dye fluorescence, FDSS; activation, % at 10 µM; actives 11% (n = 2,800);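 active means ratio signal rise beyond 5 SD above unstimulated control wells' mean, seen in both duplicate runs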
Large screens that a line does not name were inactive (follow-up assays come after a bar, where shown).

CN1CCC(NCCC(c2ccc(F)cc2)c2ccc(Cl)cc2)CC1 (centres undefined)	TRPC6 inh -5.4 | HEK293 MPD ctr-2 104% | HEK293 MPD ctr 2-2 inactive | TRPC4/MOR mod 18% | TRPC4/MOR inh 2 56% | TRPC6 block conf inactive
COc1ccc(-n2ncc(C(C)NS(=O)(=O)c3cc(F)ccc3C)c2C)cc1 (centres undefined)	none
COc1ccccc1NC(=O)c1ccc2c(c1)N(CC(=O)NC(C)C)C(=O)C(C)(C)O2	none
Cc1ccc(-n2c(SCC(N)=O)nnc2-c2ccc(S(=O)(=O)N3CCCCC3)cc2)c(C)c1	TRPC6 inh -6.03 | HEK293 MPD ctr-2 inactive | HEK293 MPD ctr 2-2 inactive | TRPC4/MOR mod 39.5% | TRPC4/MOR inh 2 inactive | TRPC6 block conf 41.0% | TRPC6 act conf inactive
O=C1c2cccnc2C(=O)N1Cc1ccc(F)cc1S(=O)(=O)NCc1ccco1	none
CN(C)CCCN(C(=O)c1ccco1)c1nc2ccc(Br)cc2s1	TRPC6 inh -8.1 | HEK293 MPD ctr-2 -120% | HEK293 MPD ctr 2-2 inactive | TRPC4/MOR mod -34% | TRPC4/MOR inh 2 71% | TRPC6 block conf inactive | TRPC6 act conf inactive
CC(C)(C)C(=O)Cn1c(=N)n(Cc2ccccc2Cl)c2ccccc21	TRPC6 inh -5.5 | HEK293 MPD ctr-2 164% | HEK293 MPD ctr 2-2 inactive | TRPC4/MOR mod 22% | TRPC4/MOR inh 2 77% | TRPC6 block conf 48%
O=C(COc1ccc([N+](=O)[O-])cc1)Nc1ccncc1	TRPC6 inh -5.2 | HEK293 MPD ctr-2 -134% | HEK293 MPD ctr 2-2 inactive | TRPC4/MOR mod -28% | TRPC4/MOR inh 2 32% | TRPC6 block conf 37% | TRPC6 act conf inactive
Cc1c(S(=O)(=O)NC2CCCCC2)c(=O)n(C)c(=O)n1C	none
Fc1ccc(CSc2nnc(-c3cccs3)o2)cc1	TRPC6 inh -7.43 | TRPC4 sel inh 2 inactive | TRPC4 spec inactive | HEK293 MPD ctr 2-1 inactive | HEK293 MPD ctr-1 inactive | TRPC6 block conf inactive | TRPC6 act conf inactive
COc1cccc(C(=O)NCC(=O)N/N=C/c2ccc3c(c2)OCO3)c1	none
CN1CCN(c2nc3c(c(=O)[nH]c(=O)n3C)n2CCCSc2ncccn2)CC1	TRPC6 inh -5.9 | HEK293 MPD ctr-2 -166.0% | HEK293 MPD ctr 2-2 inactive | TRPC4/MOR mod -30.0% | TRPC4/MOR inh 2 inactive | TRPC6 block conf inactive | TRPC6 act conf inactive
O=C(Nc1c2c(nn1-c1ccc(F)cc1)CS(=O)C2)c1ccc2c(c1)OCO2 (centres undefined)	none
Cc1ccc(OCCCCCCN2CCNCC2)c(Br)c1	TRPC6 inh -9.03 | TRPC4 sel inh 2 51.5% | TRPC4 spec 1.3% | HEK293 MPD ctr 2-1 inactive | HEK293 MPD ctr-1 6.4% | TRPC6 block conf 69.9% | TRPC6 act conf inactive
CC[n+]1c(/C=C/Nc2ccccc2)sc2ccccc21	TRPC6 inh -8.5 | TRPC4 sel inh 2 76% | TRPC4 spec -20% | HEK293 MPD ctr 2-1 inactive | HEK293 MPD ctr-1 -361% | TRPC6 block conf inactive | TRPC6 act conf inactive
CN(C)CCN(C(=O)c1cc(Cl)sc1Cl)c1nc2ccc(F)cc2s1	none
O=C(Nc1nonc1NC(=O)c1cccs1)c1cccs1	none
Cc1cccc(-n2ncc3c(N4CCC5(CC4)OCCO5)ncnc32)c1	none
O=C(Nc1ccc(NC(=O)C2CCCCC2)nc1)c1cccs1	none
Cc1csc2ncnc(NCCc3ccccn3)c12	none
CN(C)CCNc1ccc(-c2nn(C)c(=O)c3ccccc23)cc1[N+](=O)[O-]	TRPC6 inh -5.2 | HEK293 MPD ctr-2 -134% | HEK293 MPD ctr 2-2 inactive | TRPC4/MOR mod -32% | TRPC4/MOR inh 2 78% | TRPC6 block conf 72% | TRPC6 act conf inactive
CC(C)(C)c1ccc(OCCCNC2CCCC2)cc1	TRPC6 inh -5.8 | HEK293 MPD ctr-2 209% | HEK293 MPD ctr 2-2 62% | TRPC4/MOR mod 47% | TRPC4/MOR inh 2 40% | TRPC6 block conf 66%
Cc1cc(C)cc(N(CC(=O)Nc2ccc(C(F)(F)F)cc2)S(=O)(=O)c2c(C)[nH]c(=O)[nH]c2=O)c1	none
COc1ccccc1NC(=O)CCc1nnc2ccc(N3CCN(C)CC3)nn12	none
NCCCCCc1nnc(SCc2cccc(Cl)c2)o1	TRPC6 inh -6.79 | TRPC4 sel inh 2 inactive | TRPC4 spec -0.3% | HEK293 MPD ctr 2-1 inactive | HEK293 MPD ctr-1 0.8% | TRPC6 block conf inactive | TRPC6 act conf inactive
COc1cc(/C=C(\C#N)c2nc3ccccc3o2)ccc1O	TRPC4 agonist 78, TRPC6 act 63 | HEK293 MPD ctr-2 active | HEK293 MPD ctr 2-2 inactive | TRPC4/MOR mod 290% | TRPC4/MOR inh 2 inactive | TRPC6 block conf inactive | TRPC6 act conf 362%
O=C1c2cccc(Cl)c2C(=O)c2c1cccc2N1CCCC1	TRPC6 inh -8.3 | HEK293 MPD ctr-2 -98% | HEK293 MPD ctr 2-2 inactive | TRPC4/MOR mod -26% | TRPC4/MOR inh 2 76% | TRPC6 block conf inactive | TRPC6 act conf inactive
Cc1ccc(OCCCNC2CCCC2)cc1	none
Cc1ccc2sc(N(CCCN(C)C)C(=O)c3nc4ccccc4s3)nc2c1C	none
